Measurements reported in ChEMBL document CHEMBL3352409, “Synthetic reactions with rare taccalonolides reveal the value of C-22,23 epoxidation for microtubule stabilizing potency” (J Med Chem, 2014).
pIC50: −log10 of the molar value. Activity calls are given as the source filed them. No cut-off for these calls is given here.

Legend:
HeLa [1] = test: Antiproliferative activity against human HeLa cells by SRB assay; assay type: functional, cell-based
In short: (§1)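 SRB assay in HeLa cells, IC50 from concentration-response; three independent experiments, each in triplicate, reported with standard deviation.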

HeLa [2] = test: Stabilization of microtubules in interphase human HeLa cells at 4 nM after 18 hrs by immunofluorescence microscopy; assay type: cell-based
In short: (§2)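 Interphase HeLa cells exposed to compound or EtOH vehicle for 18 h. Microtubules stained with a β-tubulin antibody and imaged by fluorescence microscopy.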

Tubulin (Sus scrofa) [3] = target: T1, Tubulin (Sus scrofa) (UniProt P02554+P02550); test: Binding affinity to purified porcine brain tubulin at 0.7 uM by turbidimetry
T1 sequence (P02550 whole entry, looked up): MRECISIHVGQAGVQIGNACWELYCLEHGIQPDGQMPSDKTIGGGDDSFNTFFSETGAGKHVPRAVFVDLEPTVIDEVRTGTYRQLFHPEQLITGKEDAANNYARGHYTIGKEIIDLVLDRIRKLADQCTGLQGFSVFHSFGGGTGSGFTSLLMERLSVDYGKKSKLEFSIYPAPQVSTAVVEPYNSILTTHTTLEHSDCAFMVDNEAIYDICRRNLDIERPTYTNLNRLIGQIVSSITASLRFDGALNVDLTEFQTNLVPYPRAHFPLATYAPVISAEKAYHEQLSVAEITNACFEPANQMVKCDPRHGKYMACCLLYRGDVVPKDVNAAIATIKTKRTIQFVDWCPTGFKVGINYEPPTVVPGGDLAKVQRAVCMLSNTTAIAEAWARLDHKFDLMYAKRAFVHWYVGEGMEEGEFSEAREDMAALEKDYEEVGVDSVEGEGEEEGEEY
T1 sequence (P02554 whole entry, looked up): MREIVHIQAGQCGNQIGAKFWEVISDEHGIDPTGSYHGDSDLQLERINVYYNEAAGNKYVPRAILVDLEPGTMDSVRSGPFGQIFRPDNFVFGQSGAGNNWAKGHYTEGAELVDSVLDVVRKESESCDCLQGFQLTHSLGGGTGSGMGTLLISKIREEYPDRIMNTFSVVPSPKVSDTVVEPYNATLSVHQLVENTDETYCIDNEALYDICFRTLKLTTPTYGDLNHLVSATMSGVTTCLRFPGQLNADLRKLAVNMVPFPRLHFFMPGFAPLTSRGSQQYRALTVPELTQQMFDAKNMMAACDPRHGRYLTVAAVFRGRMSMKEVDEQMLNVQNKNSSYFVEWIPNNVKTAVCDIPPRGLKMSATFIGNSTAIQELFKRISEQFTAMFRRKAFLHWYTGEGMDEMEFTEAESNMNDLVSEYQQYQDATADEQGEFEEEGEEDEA
In short: (§3)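 Compound added from 100× EtOH stock (1% final EtOH). Polymerization started by shift to 37 °C and followed as turbidity at OD340.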

MDA-MB-231 [4] = test: Antitumor activity against human MDA-MB-231 cells xenografted in nu/nu mouse assessed as tumor growth inhibition at 0.25 mg/kg, ip on days 0 and 3 measured on day 7; assay type: functional, organism-based; design: dose 0.25 mg/kg
In short: (§4)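 MDA-MB-231 tumor fragments implanted bilaterally in female nu/nu mice; randomized groups of 5, dosing started at mean tumor size 134 mm3. Compound given ip at 0.25 mg/kg on days 0 and 3, from a 1.25 mg/mL EtOH stock diluted at least 1:10 in 200 µL PBS. Tumor volume and body weight recorded 2-3 times weekly; 10 tumors averaged, with standard error.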

MDA-MB-231 [5] = test: Antitumor activity against human MDA-MB-231 cells xenografted in nu/nu mouse assessed as tumor growth inhibition at 0.25 mg/kg, ip on days 0 and 3 measured after 1 week post final dose; assay type: functional, organism-based; design: dose 0.25 mg/kg; in short: as §4
MDA-MB-231 [6] = test: Antitumor activity against human MDA-MB-231 cells xenografted in nu/nu mouse assessed as tumor growth inhibition at 0.25 mg/kg, ip on days 0 and 3 measured after 17 days; assay type: functional, organism-based; design: dose 0.25 mg/kg; in short: as §4
Mus musculus [7] = test: Toxicity in human MDA-MB-231 cells xenografted nu/nu mouse assessed as weight loss at 0.25 mg/kg, ip on days 0 and 3 measured on day 7; assay type: organism-based; design: dose 0.25 mg/kg, route intraperitoneal; conditions: in vivo; in short: as §4
Mus musculus [8] = test: Toxicity in human MDA-MB-231 cells xenografted nu/nu mouse assessed as weight loss at 0.25 mg/kg, ip on days 0 and 3 measured on day 17; assay type: organism-based; design: dose 0.25 mg/kg, route intraperitoneal; conditions: in vivo; in short: as §4
Mus musculus [9] = test: Toxicity in human MDA-MB-231 cells xenografted nu/nu mouse assessed as mortality at 0.375 mg/kg, ip on days 0 and 3 measured on day 8 to day 11; assay type: organism-based; design: dose 0.375 mg/kg, route intraperitoneal; conditions: in vivo
In short: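 Female nu/nu mice with bilateral MDA-MB-231 tumor fragment implants, groups of 5. Two doses were given on days 0 and 3, starting when mean tumor size was 134 mm3. Stock in 100% EtOH (1.25 mg/mL) was diluted at least 1:10 in 200 µL PBS just before ip injection. Mice were checked daily during dosing, weighed 2-3 times weekly, and scored for lethality after the last dose.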

HeLa [10] = test: Ratio of taccalonolide B IC50 to compound IC50 for human HeLa cells by SRB assay; assay type: functional
HeLa [11] = test: Stabilization of microtubules in interphase human HeLa cells at 10 nM after 18 hrs by immunofluorescence microscopy; assay type: cell-based; in short: as §2
Tubulin (Sus scrofa) [12] = target: T1, Tubulin (Sus scrofa); test: Binding affinity to purified porcine brain tubulin at 6 uM by turbidimetry; in short: as §3
MDA-MB-231 [13] = test: Antitumor activity against human MDA-MB-231 cells xenografted in nu/nu mouse assessed as tumor growth inhibition at 0.75 mg/kg, ip on days 0, 3 and 7 measured on day 21; assay type: functional, organism-based; design: dose 0.75 mg/kg
In short: (§5)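 MDA-MB-231 fragments implanted bilaterally in female nu/nu mice; groups of 5, dosing started at mean tumor size 134 mm3. Compound given ip on days 0, 3 and 7, from a 1 mg/mL EtOH stock diluted at least 1:10 in 200 µL PBS. Tumor volume and weight measured 2-3 times weekly; 10 tumors averaged, with standard error; mice sacrificed day 21.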

Mus musculus [14] = test: Toxicity in human MDA-MB-231 cells xenografted nu/nu mouse assessed as weight loss at 0.75 mg/kg, ip on days 0, 3 and 7 measured on day 17; assay type: organism-based; design: dose 0.75 mg/kg, route intraperitoneal; conditions: in vivo; in short: as §5
HeLa [15] = test: Antiproliferative activity against human HeLa cells up to 50 uM by SRB assay; assay type: functional, cell-based; in short: as §1
HeLa [16] = test: Ratio of taccalonolide A IC50 to compound IC50 for human HeLa cells by SRB assay; assay type: functional
HeLa [17] = test: Ratio of taccalonolide AM IC50 to compound IC50 for human HeLa cells by SRB assay; assay type: functional

CC(=O)O[C@@H]1[C@H]2[C@@H]3[C@@H](O)C(=O)[C@H]4C[C@@H]5O[C@@H]5[C@H](OC(C)=O)[C@]4(C)[C@H]3C[C@H](OC(C)=O)[C@]2(C)[C@H]2[C@H](C)[C@@H]3O[C@@]34OC(=O)[C@@](C)(O)[C@]4(C)[C@H]12
pIC50 (HeLa [1]): 6.73

CC(=O)O[C@H]1C[C@H]2[C@H]([C@@H]3[C@@H](O)[C@@H]4[C@H]([C@H](C)[C@@H]5O[C@@]56OC(=O)[C@@](C)(O)[C@]46C)[C@]31C)[C@@H](O)C(=O)[C@H]1C[C@@H]3O[C@@H]3[C@H](OC(C)=O)[C@@]12C
pIC50 (HeLa [1]): 7.84

CC(=O)O[C@@H]1[C@H]2[C@H]3[C@H]([C@H](OC(C)=O)[C@H](OC(C)=O)[C@]2(C)[C@H]2[C@H](C)[C@@H]4O[C@@]45OC(=O)[C@@](C)(O)[C@]5(C)[C@H]12)[C@@]1(C)[C@@H](OC(C)=O)[C@H]2O[C@H]2C[C@]1(O)C(=O)[C@@H]3O
pIC50 (HeLa [1]): 7.76

CC(=O)O[C@@H]1[C@H]2[C@H]3[C@H]([C@H](OC(C)=O)[C@H](OC(C)=O)[C@]2(C)[C@H]2[C@H](C)[C@@H]4O[C@@]45OC(=O)[C@@](C)(O)[C@]5(C)[C@H]12)[C@@]1(C)[C@@H](OC(C)=O)[C@H]2O[C@H]2C[C@]1(O)C(=O)[C@@H]3OC(C)=O
pIC50 (HeLa [1]): 7.81

CC(=O)O[C@@H]1[C@H]2[C@@H]3[C@@H](OC(C)=O)C(=O)[C@@]4(O)C[C@@H]5O[C@@H]5[C@H](OC(=O)CC(C)C)[C@]4(C)[C@H]3C[C@H](OC(C)=O)[C@]2(C)[C@H]2[C@H](C)[C@@H]3O[C@@]34OC(=O)[C@@](C)(O)[C@]4(C)[C@H]12
pIC50 (HeLa [1]): 9.35 | Activity (HeLa [2]): Active | Activity (Tubulin (Sus scrofa) [3]): Active | TGI (MDA-MB-231 [4]): Active | TGI (MDA-MB-231 [5]): Active | TGI (MDA-MB-231 [6]): Active | Activity (Mus musculus [7]): 10% | Activity (Mus musculus [8]): Non-toxic | Activity (Mus musculus [9]): Toxic

CC(=O)O[C@@H]1[C@H]2[C@@H]3C(=O)C(O)=C4C[C@@H]5O[C@@H]5[C@H](OC(C)=O)[C@]4(C)[C@H]3[C@H](OC(C)=O)[C@H](OC(C)=O)[C@]2(C)[C@H]2[C@H](C)[C@@H]3O[C@@]34OC(=O)[C@@](C)(O)[C@]4(C)[C@H]12
pIC50 (HeLa [1]): 6.09

CC(=O)O[C@H]1[C@H]2[C@H]([C@@H]3[C@@H](O)[C@@H]4[C@H]([C@H](C)[C@@H]5O[C@@]56OC(=O)[C@@](C)(O)[C@]46C)[C@@]3(C)[C@H]1OC(C)=O)[C@@H](O)C(=O)[C@H]1C[C@@H]3O[C@@H]3[C@H](OC(C)=O)[C@]21C
Ratio IC50 (HeLa [10]): 734

CC(=O)O[C@H]1C[C@H]2[C@H]([C@@H]3[C@@H](O)[C@@H]4[C@H]([C@H](C)[C@@H]5O[C@@]56OC(=O)[C@@](C)(O)[C@]46C)[C@]31C)[C@@H](O)C(=O)[C@H]1C[C@@H]3O[C@@H]3[C@H](OC(=O)CC(C)C)[C@@]12C
pIC50 (HeLa [1]): 9.06 | Activity (HeLa [11]): Active | Activity (Tubulin (Sus scrofa) [12]): Active | Activity (MDA-MB-231 [13]): inactive | Activity (Mus musculus [14]): Non-toxic

CC(=O)O[C@@H]1[C@H](O)[C@H]2[C@@H]3[C@@H](O)[C@@H]4[C@H]([C@H](C)C=C5OC(=O)[C@@](C)(O)[C@@]54C)[C@@]3(C)[C@@H](OC(C)=O)[C@@H](OC(C)=O)[C@@H]2[C@]2(C)[C@@H]1C[C@@H]1O[C@@H]1[C@@H]2OC(C)=O
Activity (HeLa [15]): inactive

CC(=O)O[C@@H]1[C@H]2[C@H]3[C@H]([C@H](OC(C)=O)[C@H](OC(C)=O)[C@]2(C)[C@H]2[C@H](C)[C@@H]4O[C@@]45OC(=O)[C@@](C)(O)[C@]5(C)[C@H]12)[C@]1(C)[C@H](C[C@@H]2O[C@@H]2[C@@H]1OC(C)=O)C(=O)[C@@H]3O
Ratio IC50 (HeLa [16]): 231

CC(=O)O[C@H]1C[C@H]2[C@H]([C@@H]3[C@@H](O)[C@@H]4[C@H]([C@H](C)C=C5OC(=O)[C@@](C)(O)[C@@]54C)[C@]31C)[C@@H](O)C(=O)[C@H]1C[C@@H]3O[C@@H]3[C@H](OC(=O)CC(C)C)[C@@]12C
pIC50 (HeLa [1]): 7.33 | Ratio IC50 (HeLa [17]): 42

CC(=O)O[C@H]1[C@H]2[C@H]([C@@H]3[C@@H](O)[C@@H]4[C@H]([C@H](C)[C@@H]5O[C@@]56OC(=O)[C@@](C)(O)[C@]46C)[C@@]3(C)[C@H]1OC(C)=O)[C@@H](O)C(=O)[C@@]1(O)C[C@@H]3O[C@@H]3[C@H](OC(C)=O)[C@]21C
pIC50 (HeLa [1]): 8.08

CC(=O)O[C@H]1C[C@H]2[C@H]([C@@H]3[C@@H](O)[C@@H]4[C@H]([C@H](C)[C@@H]5O[C@@]56OC(=O)[C@@](C)(O)[C@]46C)[C@]31C)[C@@H](O)C(=O)[C@H]1C[C@@H]3O[C@@H]3[C@H](O)[C@@]12C
pIC50 (HeLa [1]): 6.16

CC(=O)O[C@H]1[C@H]2[C@@H]([C@@H](O)[C@@H](O)[C@H]3C[C@@H]4O[C@@H]4[C@H](OC(C)=O)[C@]23C)[C@@H]2[C@@H](O)[C@@H]3[C@H]([C@H](C)C=C4OC(=O)[C@@](C)(O)[C@@]43C)[C@@]2(C)[C@H]1OC(C)=O
Activity (HeLa [15]): inactive

CC(=O)O[C@@H]1[C@H]2[C@@H]3C(=O)C(O)=C4C[C@@H]5O[C@@H]5[C@H](OC(C)=O)[C@]4(C)[C@H]3[C@H](OC(C)=O)[C@H](OC(C)=O)[C@]2(C)[C@@H]2[C@@H]1[C@]1(C)C(=C[C@H]2C)OC(=O)[C@@]1(C)O
pIC50 (HeLa [1]): 5.46

CC(=O)O[C@@H]1[C@H]2[C@@H]3[C@@H](OC(C)=O)C(=O)[C@@]4(O)C[C@@H]5O[C@@H]5[C@H](OC(C)=O)[C@]4(C)[C@H]3C[C@H](OC(C)=O)[C@]2(C)[C@H]2[C@H](C)[C@@H]3O[C@@]34OC(=O)[C@@](C)(O)[C@]4(C)[C@H]12
pIC50 (HeLa [1]): 7.53
